Assay outcomes: PubChem, The Scripps Research Institute Molecular Screening Center
This is a sample that favours compounds with a hit; in the whole collection about 1.8% have one here.
NPY-Y1 antag = antagonists of human neuropeptide Y receptor Y1; P25929; HEK293-CNG Y1 cells, membrane potential fluorescence; NPY at EC95, then isoproterenol; actives 1% (n = 200,000); AID 1040; inhibition, % at 3.6 µM;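 active = inhibition above the campaign mean inhibition of all tested compounds plus 3 SD, cut at about 20% in these data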
Target sequence (P25929 whole entry, looked up): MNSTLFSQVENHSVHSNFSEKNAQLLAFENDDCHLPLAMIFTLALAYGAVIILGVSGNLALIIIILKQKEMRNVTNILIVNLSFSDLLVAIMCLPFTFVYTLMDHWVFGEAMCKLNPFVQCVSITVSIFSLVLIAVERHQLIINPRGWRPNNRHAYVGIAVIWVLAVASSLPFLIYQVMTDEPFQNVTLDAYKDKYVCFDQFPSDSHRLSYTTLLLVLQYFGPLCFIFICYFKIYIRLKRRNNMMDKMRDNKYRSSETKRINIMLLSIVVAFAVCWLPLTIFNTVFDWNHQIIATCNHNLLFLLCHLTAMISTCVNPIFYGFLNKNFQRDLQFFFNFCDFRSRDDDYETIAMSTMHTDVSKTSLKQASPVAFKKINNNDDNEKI
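Benchmarks – high control isoproterenol alone, low control NPY with isoproterenol · Material – HEK293 Y1/CNG channel cell line · Times – dye 3 h, compound 60 min room temperature, stimulation 45 min · Probe or stimulus – NPY (25 nM), isoproterenol (1 µM), Ro 20-1724 (25 µM) · Evaluation – % inhibition of NPY effect · Signal – fluorescence, membrane potential probe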
NPY2 pot ag = potentiates or activates human NPY-Y2 receptor; P49146; cells expressing NPY-Y2, potentiator/agonist read-out; activation, % at 3.6 µM; actives 0.45% (n = 220,000); AID 1359; in the data active = activation above about 27%;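 note: cells stimulated with NPY near EC25 plus isoproterenol at EC100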
NPY Y2 blocker = blocks the human neuropeptide Y Y2 receptor; P49146; NPY-Y2 expressing cells, antagonist mode; inhibition, % at 2.7 µM; actives 0.99% (n = 140,000); AID 793
NPY1 pot ag = potentiates or activates human NPY-Y1 receptor | P25929 | NPY-Y1 expressing cells, potentiator/agonist activation | activation, % at 3.6 µM | actives 0.37% (n = 220,000) | AID 1304; in the data active = activation above about 33%, passing the limit was not always enough;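 note: cells stimulated with NPY at EC10 then isoproterenol at EC100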
NPY-Y1 ant conf = confirmation of human neuropeptide Y receptor Y1 antagonists; shares compounds with NPY-Y1 antag; HEK293-CNG NPY-Y1, membrane potential fluorescence, cAMP; NPY challenge against isoproterenol-raised cAMP; inhibition, % at 3.6 µM; actives 21% (n = 1,200); AID 1254; in the data active = inhibition above about 20%
NPY-Y2 antag ct = human NPY-Y2 antagonism in NPY-Y1 counter-screen. HEK293 NPY-Y2 CNG membrane potential fluorescence; cells given NPY, then isoproterenol. actives 28% (n = 1,200). inhibition, % at 3.6 µM. shares compounds with NPY-Y1 antag. AID 1255
Hits are given with their value; – = inactive; · = no result shown. Cut-off read from the data, not from the text of the source, unless noted: active = inhibition above about 17%; inactive = the rest.

SMILES | NPY-Y1 antag | NPY2 pot ag | NPY Y2 blocker | NPY1 pot ag | NPY-Y1 ant conf | NPY-Y2 antag ct
CC[n+]1c(/C=C/N(C)c2ccccc2)oc2ccc(Cl)cc21 | – | – | – | – | · | ·
CSc1cccc(NC(=O)CN(c2ccccc2)S(=O)(=O)N(C)C)c1 | 20.2 | – | – | – | – | –
CNC(=O)Cn1nc(-c2ccc(C)c(S(=O)(=O)N(C)C)c2)c2ccccc2c1=O | – | – | – | – | · | ·
COc1ccc2c(c1)C(C)=CC(C)(C)N2C(=O)C(C)N1C(=O)c2ccccc2C1=O (stereo not given) | – | – | – | – | · | ·
O=C(O)CSc1ccc2ccccc2n1 | 20 | – | – | – | – | –
OCC1(CCc2ccccc2)CCN(Cc2cc(F)ccc2-n2cccn2)CC1 | 23.4 | – | · | – | – | –
COc1cc(C(=O)OCCCN=C2NS(=O)(=O)c3ccccc32)cc(OC)c1OC | – | – | · | – | · | ·
COC(=O)c1c(NC(=O)CSc2nnnn2-c2ccccc2)sc2c1CCC(C)C2 (stereo not given) | 20 | – | – | – | – | –
CCCCNC(=O)c1onc(CSc2cccc(OCC)c2)c1C(=O)O | 22 | – | – | – | – | –
Cc1ccc(-c2nc3ccc(Cl)cc3n2OC(C)C(=O)O)cc1 (stereo not given) | – | – | · | – | · | ·
Cc1[nH]c(=O)c(C#N)cc1-c1ccccc1 | 26 | – | – | – | 20 | 38
N=c1n(CCN2CCOCC2)c2ccccc2n1Cc1ccccc1Br | 21 | – | – | – | – | –
Cc1ccccc1CC1(CO)CCCN(C(=O)c2ccccc2N(C)C)C1 (stereo not given) | 28.1 | – | · | – | – | –
CC(=O)c1c(C)[nH]c(C(=O)OC(C)C(=O)Nc2cc(S(=O)(=O)N3CCCCC3)ccc2Cl)c1C (stereo not given) | – | – | – | – | · | ·
COc1ccc(CCN2C(=O)C(O)=C(C(=O)c3ccco3)C2c2cccs2)cc1OC (stereo not given) | 23 | – | – | – | – | –
CCC(C)(C(=O)NC1CCCCC1)N(Cc1ccco1)C(=O)Cc1cccs1 (stereo not given) | 72 | – | – | – | 38 | –
Cc1ccc(C(=O)NCCNc2nc3cc(C)c(C)cc3cc2C)cc1 | 33 | – | · | – | 41 | 65
COc1ccc(-c2nnc(OCc3nc4ccccc4n3C)c3ccccc23)cc1 | – | – | – | – | · | ·
COC(=O)C1C(=O)CC(C)(O)C(C(=O)OC)C1/C=C/c1ccccc1 (stereo not given) | – | – | – | – | · | ·
CC(C)C(=O)Nc1cc(C(F)(F)F)ccc1N1CCOCC1 | – | – | – | – | · | ·
COC(=O)c1sccc1NC(=O)CSc1cccc(Cl)c1Cl | 23.6 | – | – | – | – | –
COc1ccc(C2c3[nH]c4ccccc4c3CCN2CCCn2cccn2)c(C)c1C (stereo not given) | 36 | – | · | – | – | 20
Cc1cc(C)c(Cn2c(=O)n(CCCC(=O)NCc3ccco3)c(=O)c3ccccc32)c(C)c1 | – | – | – | – | · | ·
Cn1c(COc2nnc(-c3ccc(Cl)cc3)c3ccccc23)nc2ccccc21 | 39 | – | – | – | – | –
C#CCn1c(=NC(=O)CN2C(=O)CCC2=O)sc2cccc(OC)c21 | · | – | · | – | · | ·
SMILES | NPY-Y1 antag | NPY2 pot ag | NPY Y2 blocker | NPY1 pot ag | NPY-Y1 ant conf | NPY-Y2 antag ct
COc1ccccc1CNC(=O)CSc1nc2ccccc2c(=O)n1CCCN1CCOCC1 | – | – | · | – | · | ·
Cc1cc(C)c(S(=O)(=O)Nc2ccccc2-c2ccccc2)c(C)c1 | – | – | – | – | · | ·
O=C(Nc1ncc(Cc2ccc(SC(F)F)cc2)s1)c1ccccc1 | 20.8 | – | – | – | – | –
CC(=O)Nc1ccc(S(=O)(=O)N(C)c2ccc(OCC(=O)OCC(=O)NCc3ccco3)cc2)cc1 | · | – | · | – | · | ·
Cc1ccc(OCC(=O)Nc2sc3c(c2C#N)CC(C)(C)NC3(C)C)cc1 | 22.3 | – | · | – | – | –
COc1ccc(C(=O)Nc2nc3c(s2)CCCC3)cc1S(=O)(=O)N1CCCc2ccccc21 | – | – | – | – | · | ·
CCOC(=O)c1sc(NC(=O)CC)nc1C | – | – | · | – | · | ·
CO/N=C(\c1nonc1N)N1CCN(c2ccc(Cl)cc2[N+](=O)[O-])CC1 | 24.1 | – | – | – | – | –
COc1cccc(-n2nnc3c(=O)n(Cc4ccccc4F)cnc32)c1 | 30 | – | – | – | – | –
N#Cc1nc(-c2ccco2)oc1N1CCOCC1 | – | – | – | – | · | ·
CC(=O)c1cccc(NC(=O)N2CCC(NC(=O)C34CC5CC(CC(C5)C3)C4)CC2)c1 | – | – | · | – | · | ·
CCOC(=O)c1ccc(NC(=O)CCC(CC)C(=O)O)cc1 (stereo not given) | – | – | – | – | · | ·
O=C(COc1ccc(Br)cc1CNC1CCCCC1)NCCc1ccccc1 | 27.0 | – | · | – | – | –
Cc1ccc(-n2cc(CNCCc3ncc(C)[nH]3)c(-c3ccc(F)cc3)n2)cc1 | 27 | – | · | – | – | 25
CCN1CCCC1CNC(=O)C1CCN(Cc2nc(-c3cccc(Br)c3)oc2C)CC1 (stereo not given) | 20.9 | – | – | – | – | –
CC(=O)c1ccc(NC(=O)C(C)n2c3ccccc3c3nc(=O)cc(C)n32)cc1 (stereo not given) | · | – | · | – | · | ·
CCOc1ccccc1NC(=O)C1=C(C)NC(=S)NC1c1cccs1 (stereo not given) | – | – | – | – | · | ·
O=C(CSc1nnc(COc2ccccc2)n1Cc1ccco1)c1ccc(F)cc1 | 20.2 | – | – | – | – | –
Cc1cc2cc(C)c(NCCNC(=O)c3ccccc3)nc2cc1C | 46 | – | · | – | 32 | 37
CO/N=C(\c1nonc1N)N1CCN(c2ccc([N+](=O)[O-])cc2Cl)CC1 | – | – | – | – | · | ·
COc1ccc(-c2nc3ccccn3c2CN2CCN(c3ccccc3F)CC2)cc1 | 30.0 | – | · | – | 26.6 | 20.7
CS(=O)(=O)N(CCc1ccccc1)CC(=O)N1CCN(Cc2ccc3c(c2)OCO3)CC1 | – | – | – | – | · | ·
NC(=O)C1CCN(C(=O)/C=C/c2ccco2)CC1 | – | – | – | – | · | ·
Cc1ccc(-c2csc(Nc3ccc(C(=O)O)cc3)[n+]2Cc2ccccc2)cc1 | – | – | · | – | · | ·
OC(CNCCc1ccccc1)COc1ccc(OCC(O)CNCCc2ccccc2)cc1 (stereo not given) | · | – | · | – | · | ·
SMILES | NPY-Y1 antag | NPY2 pot ag | NPY Y2 blocker | NPY1 pot ag | NPY-Y1 ant conf | NPY-Y2 antag ct
CCc1ccc(-c2nc(CN3CCC(C(=O)NCCc4ccc(OC)c(OC)c4)CC3)c(C)o2)cc1 | 28.1 | – | – | – | – | –
COc1ccccc1NC(=O)c1oc2ccc(C)cc2c1C | 21.7 | – | – | – | – | –
CN1CCN(C(=O)c2ccccc2-c2nc(-c3ccccc3)no2)CC1 | 28 | – | – | – | – | –
COc1ccc(/C=N/OC(=O)Nc2ccccc2OC)cc1 | 21.9 | – | · | – | – | –
CC1CCCN(C(=S)Nc2ccc3nc4n(c(=O)c3c2)CCCCC4)C1 (stereo not given) | – | – | – | – | · | ·
O=C(NCc1cccs1)c1ccc(Cl)c(S(=O)(=O)N2CCCC2)c1 | – | – | · | – | · | ·
CSc1cc(-c2ccccc2)n(Cc2ccc(Cl)cc2Cl)c(=O)c1C#N | 24 | – | – | – | – | –
